The values below come from ChEMBL document CHEMBL1125680, “Quinazolinone cholecystokinin-B receptor ligands” (J Med Chem, 1991).

Structures are written as SMILES.

For assay [1], the target named is T1, Cholecystokinin receptor type A (Rattus norvegicus) (UniProt P30551).
T1 sequence (whole entry): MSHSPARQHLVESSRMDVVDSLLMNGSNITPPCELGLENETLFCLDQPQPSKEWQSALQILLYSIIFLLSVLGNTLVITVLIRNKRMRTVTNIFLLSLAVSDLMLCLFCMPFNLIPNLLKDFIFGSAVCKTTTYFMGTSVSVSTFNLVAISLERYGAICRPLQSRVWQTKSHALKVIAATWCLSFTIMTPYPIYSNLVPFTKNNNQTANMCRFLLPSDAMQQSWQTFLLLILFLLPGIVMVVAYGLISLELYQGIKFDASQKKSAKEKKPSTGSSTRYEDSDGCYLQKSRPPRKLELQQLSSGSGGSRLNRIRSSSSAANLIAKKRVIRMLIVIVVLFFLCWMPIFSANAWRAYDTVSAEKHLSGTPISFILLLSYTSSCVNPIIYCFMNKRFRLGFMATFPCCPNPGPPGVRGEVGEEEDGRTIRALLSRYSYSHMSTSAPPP
In words: Inhibition of [3H]-labeled L-364,718 binding to Cholecystokinin type A receptor in rat pancreas. The note with it: concentration not given here.

Assay [2] deals with T2, Gastrin/cholecystokinin type B receptor (Mus musculus) (UniProt P56481).
T2 sequence (whole entry): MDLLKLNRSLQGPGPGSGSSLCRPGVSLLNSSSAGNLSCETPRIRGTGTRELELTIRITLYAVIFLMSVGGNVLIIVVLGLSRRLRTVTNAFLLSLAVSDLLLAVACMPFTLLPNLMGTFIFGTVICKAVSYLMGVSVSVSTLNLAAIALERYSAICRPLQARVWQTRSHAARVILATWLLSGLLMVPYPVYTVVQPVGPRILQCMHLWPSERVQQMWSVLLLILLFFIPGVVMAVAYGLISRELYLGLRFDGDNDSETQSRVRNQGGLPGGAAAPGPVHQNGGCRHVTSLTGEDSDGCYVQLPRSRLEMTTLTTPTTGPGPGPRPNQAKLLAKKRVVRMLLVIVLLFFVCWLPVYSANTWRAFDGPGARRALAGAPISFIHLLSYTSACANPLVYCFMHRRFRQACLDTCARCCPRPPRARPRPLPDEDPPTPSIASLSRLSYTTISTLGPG
In words: Inhibition of [125I]-labeled CCK-8 sulfate binding to cholecystokinin type B receptor in mouse brain membranes. Type of assay: cell membranes. The settings on record: Membrane, concentration not given here. In short, it runs like this: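 Mouse brain membranes as the CCK-B receptor source, with 125I-labelled CCK-8 sulfate as the radioligand, following the Chang and Lotti method.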

Assay [3] concerns the target T3, Gastrin/cholecystokinin type B receptor (Mus musculus, UniProt P56481).
T3 sequence (P56481 whole entry): T2 sequence (whole entry)
In words: Inhibition of [125I]CCK-8 sulfate binding to cholecystokinin type B receptor in mouse brain membranes. Type of assay: cell membranes.

In general, inhibition refers to the change of the read-out against control, counted positive when it falls. Regarding `COc1cccc(-n2c(CCc3c[nH]c4ccc(Br)cc34)nc3ccccc3c2=O)c1`, the inhibition in assay [1] turned out to be 5%.

As for `COc1ccccc1-n1c(CCc2c[nH]c3ccccc23)nc2ccccc2c1=O`, the inhibition in assay [2] was determined as 74%.

`O=c1c2ccccc2nc(CCc2c[nH]c3ccccc23)n1-c1ccccc1C(F)(F)F`: in assay [2], the inhibition was 35%. As a reminder, the IC50 is the midpoint of a concentration-inhibition curve. High values mean weaker potency, low ones greater potency. In assay [3], `CCCOc1cccc(-n2c(CCc3c[nH]c4ccc(Br)cc34)nc3ccccc3c2=O)c1` showed a half-maximal inhibitory concentration (IC50) of 58 nM. For the compound `CC(C)Oc1cccc(-n2c(CCc3c[nH]c4ccc(Br)cc34)nc3ccccc3c2=O)c1`, in assay [1], the inhibition was -6%. For `CCc1cccc(-n2c(CCc3c[nH]c4ccc(Br)cc34)nc3ccccc3c2=O)c1`, the inhibition in assay [1] was -5%. Turning to `O=c1c2ccccc2nc(CCc2c[nH]c3ccccc23)n1-c1ccccc1Cl`, the inhibition in assay [2] amounted to 44%. Same read-out and setting: the value for `O=c1c2ccccc2nc(CCc2c[nH]c3ccccc23)n1-c1ccccc1F` was 75%. Regarding `O=c1c2ccccc2nc(CCc2c[nH]c3ccc(Br)cc23)n1-c1cccc(OC2CCCC2)c1`, the IC50 in assay [3] was found to be 67 nM. As to `O=c1c2ccccc2nc(CCc2c[nH]c3ccccc23)n1-c1cccc(C(F)(F)F)c1`, in assay [3], the IC50 worked out at 480 nM. For the same compound, in assay [1], the inhibition came to 6%.
